The whole screen tested about 340,000 compounds, of which about 540 (0.16%) were called active. What follows is part of a selection rich in actives, with near analogues and random picks from the rest. A number with no mark means an inactive call.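 The calls were made as follows: active = inhibition above about 35% when tested at 20 µM (limit read from the data); inactive = the rest.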
target: Hexokinase HKDC1 (Homo sapiens) (UniProt Q2TB90); assay: HKDC1 hexokinase inhibitors, primary screen, biochemical, fluorescence, uHTS (AID 493160); details: recombinant HKDC1, G6PDH/diaphorase resazurin coupled fluorescence; at 20 µM; stronger effect = higher value;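 also: plate controls were DMSO wells with enzyme for no effect and DMSO wells lacking enzyme for full effect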
Outline: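 Incubation: 90 min at room temperature in dark / Material: recombinant HKDC1 (HK5) hexokinase enzyme, produced in-house / Quantity: enzyme 5 µg/mL final / Compound: one dose of 20 µM, 1% DMSO / Reagent: glucose and ATP substrates / Buffer or medium: Tris pH 8.0 buffer with MgCl2, Tween-20, BSA, BME / Technique: resorufin fluorescence at 613 nm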

Sequence of Hexokinase HKDC1 (Homo sapiens) (Q2TB90 whole entry, looked up): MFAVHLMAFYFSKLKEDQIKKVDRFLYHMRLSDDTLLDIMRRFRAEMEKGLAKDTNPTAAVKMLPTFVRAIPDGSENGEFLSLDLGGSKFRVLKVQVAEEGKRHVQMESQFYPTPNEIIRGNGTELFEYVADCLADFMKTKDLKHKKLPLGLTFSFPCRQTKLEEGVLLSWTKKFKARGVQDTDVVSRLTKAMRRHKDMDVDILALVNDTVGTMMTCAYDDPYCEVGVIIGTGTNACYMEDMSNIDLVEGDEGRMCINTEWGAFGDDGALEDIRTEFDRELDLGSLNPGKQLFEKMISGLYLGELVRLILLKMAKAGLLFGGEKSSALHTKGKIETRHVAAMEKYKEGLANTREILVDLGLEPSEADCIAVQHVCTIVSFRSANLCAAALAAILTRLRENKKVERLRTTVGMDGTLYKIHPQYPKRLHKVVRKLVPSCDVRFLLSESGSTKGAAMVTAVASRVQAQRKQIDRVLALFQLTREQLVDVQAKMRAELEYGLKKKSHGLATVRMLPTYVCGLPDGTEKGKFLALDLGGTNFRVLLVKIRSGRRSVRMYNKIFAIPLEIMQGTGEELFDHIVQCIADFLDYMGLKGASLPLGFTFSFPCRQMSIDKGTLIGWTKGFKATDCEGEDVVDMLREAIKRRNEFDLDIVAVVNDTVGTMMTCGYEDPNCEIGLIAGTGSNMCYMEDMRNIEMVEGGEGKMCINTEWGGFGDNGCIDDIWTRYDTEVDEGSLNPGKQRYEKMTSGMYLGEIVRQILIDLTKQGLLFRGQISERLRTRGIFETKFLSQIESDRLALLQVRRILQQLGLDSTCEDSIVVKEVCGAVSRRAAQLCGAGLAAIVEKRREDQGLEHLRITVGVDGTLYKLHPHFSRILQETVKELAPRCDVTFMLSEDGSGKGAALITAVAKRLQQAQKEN

SMILES	inhibition
Cc1cc(C(=O)CCl)c(C)n1CC1COc2ccccc2O1 (stereo not given)	38.2% (active)
CCn1cc(C(=O)OCC(=O)Nc2cccc(C)c2)c(=O)c2ccc(C)nc21	-3.21%
Cc1ccc(S(=O)(=O)NC(=O)COc2ccccc2C)cc1	-6.13%
O=C(CSc1cccc[n+]1[O-])c1ccc(-c2ccccc2)cc1	-4.64%
COc1ccc(OCCCC(=O)Oc2ccc(OC)cc2)cc1	-15%
OC(COCc1ccco1)CN1CCN(c2ccccc2)CC1 (stereo not given)	-10.6%
CN1c2ccc(C=O)c3c(C=O)ccc(c23)N(C)C1(C)C	36.4% (active)
Cc1cccc(-n2c(SCC(=O)Nc3cccc(S(=O)(=O)NC4=NCCCCC4)c3)nc3ccccc3c2=O)c1C	1.69%
CCOC(=O)c1ccccc1NC(=O)COC(=O)C(Cc1c[nH]c2ccccc12)NC(C)=O (stereo not given)	0.25%
CC1CC(C)CN(C(=O)CSc2nnc(CSc3ncccn3)n2C)C1 (stereo not given)	-4.12%
CCCCN(C(=O)c1ccc2ccccc2c1)c1c(N)n(CCCC)c(=O)[nH]c1=O	-1.92%
Cc1nnnn1/C(=C\c1ccccc1)C(=O)OCC(=O)N1CC2(C)CC1CC(C)(C)C2 (stereo not given)	-1.75%
COc1ccc(CN(Cc2ccc(OC)cc2)C(=O)c2cccs2)cc1	1.52%
COc1nnc(-c2ccc(C)c(S(=O)(=O)N(C)C)c2)c2ccccc12	-2.23%
CCC(=C/c1sc2ccc3ccccc3c2[n+]1C)/C=C1\Sc2ccc3ccccc3c2N1C	45% (active)
COCc1c(C(=O)N/N=C\c2cccnc2)nnn1-c1nonc1N	-3.41%
Cc1ccc(CNC(=O)CCS(=O)(=O)c2ccc3c(c2)CC(C)N3C(=O)C2CC2)o1 (stereo not given)	-0.82%
COCCNC(=O)c1ccc(-n2c(SCc3cccnc3)nc3ccccc3c2=O)cc1	-1.32%
CCC(C)c1ccc(O)c(/C=N/O)c1 (stereo not given)	-1.01%
O=C(Nc1cc(-c2nn(CC(=O)N3CCCCC3)c(=O)c3ccccc23)ccc1N1CCOCC1)c1ccc(Cl)cc1	-2.81%
CC(C)(C)Nc1c(N)c(=O)oc2ccccc12	44.6% (active)
O=S(=O)(Nc1ccc(O)c2ccccc12)c1ccc(OC(F)(F)F)cc1	52% (active)
O=C(NCc1ccc2c(c1)OCO2)c1c(O)nc2sccn2c1=O	6.57%
Cc1nc2ccc(N)nc2nc1C	-5.39%
CCc1c(Nc2ccccc2Cl)nc(N)[nH]c1=O	-5.05%
COC(=O)[C@H](Cc1ccccc1)NC(=O)Nc1ccc(S(N)(=O)=O)cc1	1.79%
Cc1ccc2c(c1)N(S(=O)(=O)c1cc(-c3cc(C)no3)ccc1C)CCO2	1.39%
O=C(COC(=O)c1ccccc1NC(=O)c1ccco1)Nc1ccc2c(c1)OC(F)(F)O2	-9.13%

SMILES	inhibition
Cc1ccc(CN2CCNC(=O)C2CC(=O)NCc2csc(C(C)C)n2)cc1 (stereo not given)	-3.03%
N/C(=N\c1nc2ccccc2o1)NC(=O)C(Cc1ccccc1)N1C(=O)c2ccccc2C1=O (stereo not given)	-5.13%
Cn1nc(C(F)(F)F)cc1-c1ccc(/C=C(\C#N)C(=O)c2cccc(C(F)(F)F)c2)s1	13.8%
O=C(O)CCn1cc(/C=C/C(=O)c2ccc(Cl)cc2)c(-c2cccc(Br)c2)n1	17.1%
Cc1cc[n+](-c2[nH]c(=O)sc2/C=N/NC(=O)c2ccccc2[O-])cc1C	-1.94%
COc1ccc(Cl)cc1C(=O)NNC(=O)c1nc2nc(C)cc(C)n2n1	0.07%
COc1cc(NC(=O)C2=C(C)OCCS2)c(Cl)cc1C(=O)NCCN1CCN(C)CC1	-3.87%
Fc1ccccc1OCCSc1nc2ccccc2o1	7.74%
CCc1[nH]nc(C(=O)N2CCCC(CNS(=O)(=O)c3cccs3)C2)c1C (stereo not given)	-4.96%
O=c1ccc2c(-c3ccccc3S(=O)(=O)O)c3ccc(O)c(O)c3oc-2c1O	38.4% (active)
Cc1ccc(CNC(=O)CCNS(=O)(=O)c2cccc3nonc23)cc1	10.6%
Clc1ccc(C[n+]2cc(-c3ccc(Cl)cc3)n3c2CCC3)cc1	-3.08%
O=C(COC(=O)Cn1cnc2ccccc2c1=O)NCc1ccccc1Cl	-10.3%
NC(=O)C1CC=CCC1C(=O)OCC(Cl)=C(Cl)Cl (stereo not given)	-10.8%
COc1ccc(CNC(=O)CCN2C(=O)c3ccccc3C2=O)cc1	0.43%
COCCCNC(NC(=O)c1ccc(OC)cc1)C(Cl)(Cl)Cl (stereo not given)	-2.25%
C=C(C)c1cccc(C(C)(C)NC(=O)NCCN(CC)CC)c1	13%
CCn1c(SCC(=O)Nc2cc(C)ccc2C)nnc1-c1cnccn1	2.21%
CCCCN(C(=O)c1cccc(N2C(=O)c3ccccc3C2=O)c1)c1c(N)n(CCCC)c(=O)[nH]c1=O	-1.42%
O=S(=O)(NN=C1CCCCCCC1)c1ccc(Br)cc1	3.73%
COc1ccc(N2CCN(C(=O)C3CCN(C(=O)c4ccccc4Cl)CC3)CC2)cc1	-1.69%
CCOc1ccccc1-c1nc(CN2CCC(C(=O)N3CCOCC3)CC2)c(C)o1	-3.93%
Cc1ccc(C(C)(C)C)c(OCCCCN2CCCC2)c1	-1.47%
COc1ccc2[nH]c3c(c2c1)CCN1C(=O)C(CC(=O)NCc2cccc(C(F)(F)F)c2)C[C@H](C(=O)N2CCOCC2)[C@@]31C (stereo not given in full)	5.85%
COc1ccc2c(c1)c(=Cc1ccc(N(C)C)cc1)c1cc(-c3ccccc3)[n+](C)n12	43.2% (active)
Cc1cc(C(=O)COC(=O)CNC(=O)c2ccc(F)cc2)c(C)n1Cc1ccco1	-4.86%
Cc1c(-c2ccccc2)cn2c1-c1ccc(C)n1CC2	1.47%

From PubChem BioAssay AID493160 (Sanford-Burnham Center for Chemical Genomics, 2011)
